A selection: hits, their analogues and other compounds. The true share with any hit is near 2.2%.
SF1 activator – SF-1 (human) activation | Q13285 | CHO-K1 Gal4-SF-1 LBD luciferase reporter; % increase over DMSO SF-1-specific signal | activation, % at 10 µM | 65,000 compounds, 1.9% hits | AID 522;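 active = activation above the mean activation of all tested compounds plus 3 SD, cut at about 50% in these data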
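Assay system: CHO-K1 cells co-transfected with Gal4 DBD–human SF-1 LBD, 5xGal4 luciferase reporter / Input: 4,000 cells per well / Incubation: 20 h compound exposure at 37 °C after 1 h cell settling / Detection: SteadyLite luciferase luminescence / Control set: DMSO negative control and −SF1 background wells / Replication: one test per compound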
MT1-MMP txn act – activates MT1-MMP transcription; HT1080 MT1-MMP promoter luciferase reporter, luminescence, overnight; active compounds read high; activation factor at 10 µM; 86,000 compounds, 0.16% hits; AID 750;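 active = activation factor of at least 2 for MT1-MMP transcription at 10 µM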
AP ELISA ortho – alternative pathway complement inhibition, orthogonal assay. 62,000 compounds, 0.08% hits. Human serum alternative complement pathway, LPS-coated ELISA, C3 deposition; tested in compound mixtures. inhibition, % at 5 µM;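 active = inhibition above 30% in each of the two pooled mixtures holding the compound, so the lower value exceeds 30%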;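 note: 0% = serum in Mg-EGTA without compound and 100% = EDTA serum blank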
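Test system – human serum alternative complement pathway, C3 deposition on LPS-coated wells · Buffer or medium – diluted human serum in Mg2+-EGTA GVB++ · Compound dosing – 5 µM each compound, pools of ten, 50 µM per pool · Schedule – 1 h serum-compound exposure at 37 °C · Measured by – Anti-C3 ELISA, OD 450 nm · Read-out basis – percent inhibition of C3 deposition onto LPS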
E coli RNAP – inhibitors of Escherichia coli RNA polymerase; P0A8V2; E. coli RNA polymerase, fluorescence transcription assay; inhibition, %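 (tested at 10 µM)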; 62,000 compounds, 0.2% hits; AID 559; in the data active = inhibition above about 20%;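 note: 0% = enzyme without compound and 100% = no enzyme blank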
RORA act – activates the human nuclear receptor RORA; P35398; CHO-K1 Gal4-RORA LBD luciferase reporter, luminescence; percent increase over mock-subtracted basal signal; activation, % at 10 µM; 65,000 compounds, 1.5% hits; AID 560;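 active = activation above the mean of all tested compounds plus 3 SD, cut at about 49% in these data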;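 note: 0% = DMSO-treated RORA cells and 100% = added signal equal to DMSO minus mock-transfected cells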
Target sequence (P35398 whole entry, looked up, the tested form may be a part): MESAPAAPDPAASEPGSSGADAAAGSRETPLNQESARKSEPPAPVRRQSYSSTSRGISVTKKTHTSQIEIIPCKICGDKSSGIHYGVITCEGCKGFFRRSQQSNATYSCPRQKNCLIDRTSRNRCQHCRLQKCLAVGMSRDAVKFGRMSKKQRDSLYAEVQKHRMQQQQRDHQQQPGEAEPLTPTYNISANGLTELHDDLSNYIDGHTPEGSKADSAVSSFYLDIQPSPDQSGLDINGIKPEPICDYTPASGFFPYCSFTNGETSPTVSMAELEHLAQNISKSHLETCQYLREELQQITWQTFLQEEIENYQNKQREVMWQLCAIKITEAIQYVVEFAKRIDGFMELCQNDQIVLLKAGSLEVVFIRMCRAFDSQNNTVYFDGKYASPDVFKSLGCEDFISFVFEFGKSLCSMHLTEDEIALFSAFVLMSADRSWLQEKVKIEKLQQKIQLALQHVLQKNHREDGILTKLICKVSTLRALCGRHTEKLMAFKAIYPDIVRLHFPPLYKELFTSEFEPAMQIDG
TNAP act mid DEA – activators of human TNAP at intermediate phosphate acceptor. purified TNAP, CDP-star luminescence, 100 mM DEA, 30 min; active compounds read high; scale: 0 levamisole-inhibited, 1 vehicle-only enzyme. AID 813. activation factor at 20 µM. 64,000 tested, under 10 active;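 active = activation factor of at least 2 at 20 µM, relative to controls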
The depositor's hits bear a star; x = not tested or not shown.

SMILES | SF1 activator | MT1-MMP txn act | AP ELISA ortho | E coli RNAP | RORA act | TNAP act mid DEA
COC(=O)[C@@]1(Cc2ccc(OC)cc2)[C@H]2c3cc(C(=O)N(C)C)n(Cc4ccc(C)c(F)c4F)c3C[C@H]2CN1C(=O)c1ccccc1 | x | 1.1 | x | x | x | x
CC1CCCN(c2ncnc3c2cnn3-c2ccccc2)C1 (stereo not drawn) | -48 | x | 9 | 7 | -57 | 1
Cn1c(SCc2ccccc2F)nc2cccnc21 | 6 | 1.5 | -11 | 5 | 80* | 0.9
CC(C)(C)c1ccc(C(=O)N2CCC(C(=O)NCc3ccncc3)CC2)cc1 | 25 | 1 | 1 | 3 | 60* | 0.9
CCOC(=O)c1[nH]c2ccc(OC)cc2c1NC(C)=O | -14 | 1.1 | x | x | 7 | 0.9
O=C(Nc1nnc(C2CCCCC2)s1)c1cccs1 | 54* | 1.2 | -3 | 7 | 41 | 0.9
COc1ccc(NS(=O)(=O)c2ccc3c(c2)Cc2ccccc2-3)cn1 | -2 | 1.1 | 11 | 6 | -1 | 0.9
O=C(Nc1nnc(C2CCCCC2)s1)c1ccco1 | 70* | 1.3 | 11 | 6 | 6 | 0.9
CCNc1nc(NCC)nc(OCCNS(=O)(=O)c2cc(C)ccc2C)n1 | -5 | 1.1 | -4 | 5 | 1 | 0.9
Nc1nc(Nc2ccc(Cl)cc2Cl)nc(C(F)(F)F)n1 | 85* | 1.1 | 6 | -3 | 56* | 1
CCN(CC)C(=O)Nc1cnc2ccccc2c1 | 13 | 1.3 | 4 | 10 | 41 | 0.8
c1ccc(-c2c3ccccc3nc3[nH]c4ccccc4c23)cc1 | x | 1.1 | x | x | x | x
c1ccn2c(SCc3cn4ccsc4n3)nnc2c1 | 71* | 1.6 | 7 | 5 | 61* | 0.9
O=C1Cc2ccccc2N1c1c(Cl)cccc1Cl | x | 2.2* | x | x | x | x
CCCC(=O)Nc1cc(Cl)ccc1N1CCN(C(=O)CC)CC1 | -10 | 1.1 | 10 | -1 | -3 | 0.9
O=C(O)Cc1ccc(C(=O)c2ccccc2F)s1 | x | 1 | x | x | x | x
CC(C)OC(=O)c1cccc(NC(=O)c2ccccc2)c1 | x | 2.1* | x | x | x | x
O=C(NCc1ccccc1)c1c[nH]c2cc3c(cc2c1=O)OCCO3 | x | 2.2* | x | x | x | x
O=C(Nc1ccccc1C(=O)O)c1ccc2ccccc2n1 | 80* | 1.2 | 10 | 9 | 45 | 1
CCCOc1ccc(-c2nc(=S)[nH][nH]2)cc1 | x | 1.3 | x | x | x | x
CCCCc1ccc(NC(=O)C2CCCO2)cc1 (stereo not drawn) | 33 | 1.5 | -1 | 8 | 76* | 0.8
COc1ccccc1N1CCN(c2ccc(-c3ccccc3)nn2)CC1 | -12 | 1 | 11 | 6 | -32 | 0.9
CC(C)C(C)(C#N)NC(=O)CSc1nnc(-c2ccccc2)o1 (stereo not drawn) | x | 1.3 | x | x | x | x
CCCC[C@@H]1C[C@H]1C(NC(=O)c1cccs1)c1ccccc1C(F)(F)F (stereo partly drawn) | x | 1.2 | x | x | x | x
CCOC(=O)NC1(Nc2ccc(Cl)cn2)Oc2ccccc2O1 | -2 | 1.1 | -8 | 25* | -13 | 1
SMILES | SF1 activator | MT1-MMP txn act | AP ELISA ortho | E coli RNAP | RORA act | TNAP act mid DEA
Cc1c(C(=O)N2CCOCC2)sc2nc(-c3ccccc3)cn12 | 82* | 1.7 | 3 | 10 | 58* | 0.9
CC(=O)N1[C@H](Cc2ccccc2)C=C[C@]1(C)C(=O)O | x | 1.1 | x | x | x | x
Cc1nc(NC(=O)c2ccco2)sc1C(=O)Nc1ccc(Br)cc1 | 4 | 1.3 | 12 | 1 | 23 | 0.9
COCCn1c(COc2ccc(C)cc2)nc2ccccc21 | 50* | 1.2 | 2 | 6 | 40 | 0.9
CN(C)CCNc1ncnc2c1cnn2-c1ccc(Cl)cc1 | 73* | 1.2 | -4 | 8 | 43 | 0.9
CCCn1c(C)cc(C(=O)CN2C(=O)c3ccccc3C2=O)c1C | 65* | 1.3 | 7 | 8 | 55* | 0.9
CC1(C)CC(=O)C(C=Nc2ccc(O)cc2)=C(O)C1 | 51* | 1.3 | 12 | 4 | 36 | 1
O=C(c1ccc(Oc2ccccc2)cc1)c1nc2c(n1O)CCCC2 | x | 0.9 | x | x | x | x
